Here are results for one compound from ChEMBL document CHEMBL5331127, “Discovery of ARD-2051 as a Potent and Orally Efficacious Proteolysis Targeting Chimera (PROTAC) Degrader of Androgen Receptor for the Treatment of Advanced Prostate Cancer” (J Med Chem, 2023).

A short description of data set [1]: Metabolic stability in rat hepatocytes assessed as half life at 1 uM measured upto 120 mins in presence of NADPH by LC-MS/MS analysis. It is filed as ADME, cell-based, Hepatocyte. As to conditions: 2 h.
The test system of another data set is VCaP. The data set can be described thus: Antitumor activity against human VCaP cells xenografted in CB17 SCID mouse assessed as tumor growth inhibition at 7.5 mg/kg, po administered for 21 days. The data set is classed as functional. As to conditions: 504 h, time 21 day, read-out: TGI. Summed up: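 SCID mice bearing VCaP xenografts dosed by oral gavage once daily for 21 days at 3.75, 7.5, 12.5 or 25 mg/kg. Tumour growth inhibition calculated against vehicle-treated mice at the end of treatment; body weight monitored.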
(A xenograft is tissue or cells of one species grown in another, often human tumour cells in immunodeficient mice.)

Data set [2] in a line: Metabolic stability in mouse liver microsomes assessed as half life at 1 uM measured upto 45 mins in presence of NADPH by LC-MS/MS analysis. The data set is classed as ADME, Microsome. As to conditions: 0.75 h. Summed up: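 Pooled liver microsomes from each species: 1 μM compound with 0.5 mg/mL microsomes and 1.7 mM NADPH in 0.1 M K-phosphate, pH 7.4, 5 mM MgCl2, 37 °C. Sampled at 0, 5, 10, 15, 30 and 45 min with cold ACN quench. No-NADPH incubation as negative control; ketanserin as positive control. LC-MS/MS; half-life from ln(remaining) versus time.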
(Microsomes from liver hold many membrane-bound enzymes, among them those of drug oxidation.)

A further data set deals with T1, Cytochrome P450 1A2 (Homo sapiens, UniProt P05177).
T1 sequence (P05177 whole entry): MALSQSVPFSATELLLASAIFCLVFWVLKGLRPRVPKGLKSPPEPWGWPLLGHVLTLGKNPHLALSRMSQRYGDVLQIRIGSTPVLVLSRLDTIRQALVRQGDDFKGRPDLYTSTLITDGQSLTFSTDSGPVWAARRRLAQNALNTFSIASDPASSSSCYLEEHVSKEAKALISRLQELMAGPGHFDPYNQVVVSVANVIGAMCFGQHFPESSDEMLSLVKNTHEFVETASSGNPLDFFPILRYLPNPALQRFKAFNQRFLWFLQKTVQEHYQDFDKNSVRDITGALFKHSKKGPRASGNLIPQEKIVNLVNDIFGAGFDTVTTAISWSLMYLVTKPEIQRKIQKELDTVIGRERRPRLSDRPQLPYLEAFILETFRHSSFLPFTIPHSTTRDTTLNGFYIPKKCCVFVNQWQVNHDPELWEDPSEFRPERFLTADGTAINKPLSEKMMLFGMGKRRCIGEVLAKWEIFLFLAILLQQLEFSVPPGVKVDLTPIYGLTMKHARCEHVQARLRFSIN
The data set is described as follows: Inhibition of CYP1A2 in human liver microsomes preincubated for 5 mins followed by NADPH addition and measured after 10 mins by LC/MS analysis. The data set is classed as ADME, Microsome. Summed up: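 Human liver microsomes (0.2 mg/mL stock) in 0.1 M potassium phosphate pH 7.4, prewarmed 5 min at 37 °C with test compound. Phenacetin as substrate; reaction started with NADPH (8 mM stock) and run 10 min, in duplicate. α-Naphthoflavone as reference inhibitor; LC/MS read-out.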

In another data set the target is Cytochrome P450 3A4 (Homo sapiens, UniProt P08684). The data set can be described thus: Inhibition of CYP3A4 in human liver microsomes using testosterone as substrate preincubated for 5 mins followed by NADPH addition and measured after 5 mins by LC/MS analysis. The data set is classed as ADME, Microsome.
A short description of data set [3]: Volume of distribution at steady state in ICR mouse at 2 mg/kg, iv measured upto 24 hrs by LC-MS/MS analysis. The data set is classed as ADME, organism-based. As to conditions: in vivo. Summed up: (§1)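 Male ICR mice. IV 2 mg/kg and PO 5 mg/kg, both in 10% PEG400 + 90% PBS adjusted to pH 8.0. Plasma sampled to 24 h; F from IV and PO exposure.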
Data set [4] can be described thus: Drug concentration in ICR mouse plasma at 10 mg/kg, po measured after 1 hr. It is filed as ADME, organism-based. Summed up: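 Mice given a single 10 mg/kg dose by oral gavage, 3 mice per time point. Plasma drug levels measured at 1, 3, 6 and 24 h; mean ± SD reported.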
Data set [5] can be described thus: Metabolic stability in human plasma assessed as half life at 1 uM measured upto 120 mins by LC-MS/MS analysis. As to conditions: 2 h. The data set is classed as ADME, cell-free. Summed up: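 Compound at 1 μM final in pre-warmed plasma of each species, 37 °C for up to 2 h. ACN/IS quench at 0, 5, 15, 30, 60 and 120 min; LC/MS. Procaine as reference (benfluorex for rat). t1/2 = 0.693/slope of ln(fraction remaining) versus time.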

Data set [6] is described as follows: Half life in Beagle dog at 3 mg/kg, po measured up to 24 hrs by LC-MS/MS analysis. It is filed as ADME, organism-based, Canis lupus familiaris. As to conditions: in vivo. Summed up:
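Male Beagle dogs dosed orally at 3 mg/kg in 90% PEG400 + 10% Cremophor.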

A short description of data set [7]: Metabolic stability in dog hepatocytes assessed as half life at 1 uM measured upto 120 mins in presence of NADPH by LC-MS/MS analysis. The data set is classed as ADME, cell-based, Canis lupus familiaris, Hepatocyte. As to conditions: 2 h.
Data set [8] in a line: Oral bioavailability in ICR mouse at 5 mg/kg measured up to 24 hrs by LC-MS/MS analysis. It is filed as ADME, organism-based. As to conditions: in vivo. Summed up: as §1

Each structure is given as a SMILES string.

Cytochrome P450 3A4, sequence (P08684 whole entry): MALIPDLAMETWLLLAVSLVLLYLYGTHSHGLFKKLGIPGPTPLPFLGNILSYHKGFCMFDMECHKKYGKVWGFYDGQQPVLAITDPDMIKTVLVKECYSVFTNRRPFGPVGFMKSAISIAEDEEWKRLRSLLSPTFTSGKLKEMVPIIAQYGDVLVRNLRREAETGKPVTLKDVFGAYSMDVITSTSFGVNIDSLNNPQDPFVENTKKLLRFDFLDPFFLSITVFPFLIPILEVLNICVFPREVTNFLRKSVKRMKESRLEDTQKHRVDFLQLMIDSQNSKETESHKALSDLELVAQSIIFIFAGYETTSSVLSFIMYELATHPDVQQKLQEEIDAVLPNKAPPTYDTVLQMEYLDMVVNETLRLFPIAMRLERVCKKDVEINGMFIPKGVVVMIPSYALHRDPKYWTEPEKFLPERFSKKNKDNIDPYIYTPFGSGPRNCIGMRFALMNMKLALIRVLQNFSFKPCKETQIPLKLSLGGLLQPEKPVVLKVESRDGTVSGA

In general, IC50 refers to the concentration that gives 50% inhibition. What is called Vdss is the apparent volume that relates the amount in the body to the concentration in plasma or blood. A higher Vdss goes with wide distribution into tissue. Turning to `C[C@H]1CC2(CCN(c3ccc(C(=O)N4CCN(C5CN(c6ccc7c(c6)C(=O)N(C6CCC(=O)NC6=O)C7=O)C5)CC4)cc3)CC2)CN1c1ccc(C#N)c(Cl)c1` (stereo partly specified), the t1/2 in data set [1] was above 2 h; in data set [2], above 1 h; in [5], above 2 h; in [6], 3.4 h; in data set [7], above 2 h. The inhibition in vivo at 7.5 mg/kg in the data set on VCaP stood at 71%. Also, the IC50 against Cytochrome P450 1A2 and on Cytochrome P450 3A4 was above 10 µM in each case. This compound also registered a Vdss in [3] of 1.3 L/kg. Moreover, in data set [4], the concentration at 1 h came to 0.495 µg/mL. This compound also gave a F in [8] of 53%.
